In brackets after ≈: the same amount, converted by molar mass. Activity calls are given as the source filed them. No cut-off for these calls is given here.
Legend:
Mycobacterium avium [1] = experiment: Antimycobacterial activity against isoniazid, rifampicin, ethambutol and ofloxacin-resistant Mycobacterium avium My 330/88 after 14 days; assay type: functional; details: My 330/88, 336 h
How it was run: (§1)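 Micromethod MIC in Šula's semisynthetic medium at 37 °C. Compounds added in DMSO at 1000 down to 0.032 µmol/L. Isoniazid standard in sterile water at 0.5–250 µmol/L. Inocula: H37Rv 10^3, M. avium 10^5, M. kansasii 10^4. Read at 14 and 21 d, plus 7 d for M. kansasii.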

[2] = tested on: Staphylococcus epidermidis; experiment: Antibacterial activity against Staphylococcus epidermidis H 6966/08 after 24 hrs by broth microdilution method; assay type: functional; details: H 6966/08, 24 h
How it was run: (§2)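 Broth microdilution in Mueller–Hinton broth, compounds dissolved in DMSO, tested over a dilution series from 500 downward. MIC taken as ≥95% growth reduction (IC95) versus drug-free control. Benzylpenicillin comparator. Readings at 24 and 48 h.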

[3] = tested on: Mycobacterium tuberculosis; experiment: Antimycobacterial activity against Mycobacterium tuberculosis H37Rv My 331/88 after 14 days; assay type: functional; details: H37Rv My 331/88, 336 h; how it was run: as §1
Mycobacterium kansasii [4] = experiment: Antimycobacterial activity against Mycobacterium kansasii 6509/96 after 14 days; assay type: functional; details: 6509/96, 336 h; how it was run: as §1
Lichtheimia corymbifera [5] = experiment: Antifungal activity against Absidia corymbifera 272 after 24 hrs by broth microdilution method; assay type: functional; details: Lichtheimia corymbifera, 272, 24 h
How it was run: (§3)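 Broth microdilution in RPMI 1640 with glutamine, fluconazole as reference. For yeasts, MIC is ≥80% growth reduction (IC80) versus control. For filamentous fungi, the value is expressed as IC50. Readings at 24 and 48 h.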

Candida albicans [6] = experiment: Antifungal activity against Candida albicans ATCC 44859 after 24 hrs by broth microdilution method; assay type: functional; details: ATCC 44859, 24 h; how it was run: as §3
[7] = tested on: Staphylococcus epidermidis; experiment: Antibacterial activity against Staphylococcus epidermidis H 6966/08 after 48 hrs by broth microdilution method; assay type: functional; details: H 6966/08, 48 h; how it was run: as §2
Lichtheimia corymbifera [8] = experiment: Antifungal activity against Absidia corymbifera 272 after 48 hrs by broth microdilution method; assay type: functional; details: Lichtheimia corymbifera, 272, 48 h; how it was run: as §3
Klebsiella pneumoniae [9] = experiment: Antibacterial activity against ESBL-positive Klebsiella pneumoniae J 14368/08 at 500 micromol/L after 24 to 48 hrs by broth microdilution method; assay type: functional, organism-based; how it was run: as §2
Candida albicans [10] = experiment: Antifungal activity against Candida albicans ATCC 44859 after 48 hrs by broth microdilution method; assay type: functional; details: ATCC 44859, 48 h; how it was run: as §3
[11] = tested on: Mycobacterium tuberculosis; experiment: Antimycobacterial activity against Mycobacterium tuberculosis H37Rv My 331/88 after 21 days; assay type: functional; details: H37Rv My 331/88, 504 h; how it was run: as §1
Mycobacterium kansasii [12] = experiment: Antimycobacterial activity against Mycobacterium kansasii My 235/80 after 7 days; assay type: functional; details: My 235/80, 168 h; how it was run: as §1
Trichosporon asahii [13] = experiment: Antifungal activity against Trichosporon asahii 1188 after 24 hrs by broth microdilution method; assay type: functional; details: Trichosporon asahii, 1188, 24 h; how it was run: as §3
Escherichia coli = experiment: Antibacterial activity against Escherichia coli CCM 4517 at 500 micromol/L after 24 to 48 hrs by broth microdilution method; assay type: functional, organism-based; how it was run: as §2
Mycobacterium kansasii [14] = experiment: Antimycobacterial activity against Mycobacterium kansasii 6509/96 after 7 days; assay type: functional; details: 6509/96, 168 h; how it was run: as §1
Klebsiella pneumoniae [15] = experiment: Antibacterial activity against Klebsiella pneumoniae D 11750/08 at 500 micromol/L after 24 to 48 hrs by broth microdilution method; assay type: functional, organism-based; how it was run: as §2
Mycobacterium avium [16] = experiment: Antimycobacterial activity against isoniazid, rifampicin, ethambutol and ofloxacin-resistant Mycobacterium avium My 330/88 after 21 days; assay type: functional; details: My 330/88, 504 h; how it was run: as §1
Nakaseomyces glabratus = experiment: Antifungal activity against Candida glabrata 20/I at 500 micromol/L after 24 to 48 hrs by broth microdilution method; assay type: functional, organism-based; how it was run: as §3
Mycobacterium kansasii [17] = experiment: Antimycobacterial activity against Mycobacterium kansasii 6509/96 after 21 days; assay type: functional; details: 6509/96, 504 h; how it was run: as §1
Candida tropicalis = experiment: Antifungal activity against Candida tropicalis 156 at 500 micromol/L after 24 to 48 hrs by broth microdilution method; assay type: functional, organism-based; how it was run: as §3
Enterococcus sp. = experiment: Antibacterial activity against Enterococcus sp. J 14365/08 at 500 micromol/L after 24 to 48 hrs by broth microdilution method; assay type: functional, organism-based; how it was run: as §2
Staphylococcus aureus [18] = experiment: Antibacterial activity against Staphylococcus aureus CCM 4516/08 after 48 hrs by broth microdilution method; assay type: functional; details: CCM 4516/08, 48 h; how it was run: as §2
HepG2 = experiment: Cytotoxicity against human HepG2 cells after 24 hrs by CellTiter assay; assay type: cell-based; details: HepG2, 24 h
How it was run: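 HepG2 cells (passage 27–33) in MEM with 10% FBS, L-glutamine and NEAA, seeded at 1×10^4 per well. Treated next day with compounds at 0.1–100 µM (or 0.1–25 µmol/L), triplicates, <1% DMSO, for 24 h at 37 °C, 5% CO2. MTS reagent added for 2 h, absorbance read at 490 nm. IC50 taken against untreated (100%) and 10% DMSO (0%) controls.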

Staphylococcus aureus [19] = experiment: Antibacterial activity against methicillin-resistant Staphylococcus aureus H 5996/08 after 24 hrs by broth microdilution method; assay type: functional; details: H 5996/08, 24 h; how it was run: as §2
Trichosporon asahii [20] = experiment: Antifungal activity against Trichosporon asahii 1188 after 48 hrs by broth microdilution method; assay type: functional; details: Trichosporon asahii, 1188, 48 h; how it was run: as §3
Mycobacterium kansasii [21] = experiment: Antimycobacterial activity against Mycobacterium kansasii My 235/80 after 21 days; assay type: functional; details: My 235/80, 504 h; how it was run: as §1
Aspergillus fumigatus [22] = experiment: Antifungal activity against Aspergillus fumigatus 231 after 24 hrs by broth microdilution method; assay type: functional; details: Aspergillus fumigatus, 231, 24 h; how it was run: as §3
[23] = tested on: Trichophyton mentagrophytes; experiment: Antifungal activity against Trichophyton mentagrophytes 445 after 120 hrs by broth microdilution method; assay type: functional; details: Trichophyton mentagrophytes, 445, 120 h
How it was run: (§4)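 Filamentous dermatophyte tested by broth microdilution in RPMI 1640 with glutamine, fluconazole as reference. Value expressed as IC50 relative to growth control. Read at 72 and 120 h.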

Pichia kudriavzevii [24] = experiment: Antifungal activity against Candida krusei E28 after 48 hrs by broth microdilution method; assay type: functional; details: E28, 48 h; how it was run: as §3
Staphylococcus aureus [25] = experiment: Antibacterial activity against methicillin-resistant Staphylococcus aureus H 5996/08 after 48 hrs by broth microdilution method; assay type: functional; details: H 5996/08, 48 h; how it was run: as §2
Aspergillus fumigatus [26] = experiment: Antifungal activity against Aspergillus fumigatus 231 after 48 hrs by broth microdilution method; assay type: functional; details: Aspergillus fumigatus, 231, 48 h; how it was run: as §3
[27] = tested on: Trichophyton mentagrophytes; experiment: Antifungal activity against Trichophyton mentagrophytes 445 after 72 hrs by broth microdilution method; assay type: functional; details: Trichophyton mentagrophytes, 445, 72 h; how it was run: as §4
Staphylococcus aureus [28] = experiment: Antibacterial activity against Staphylococcus aureus CCM 4516/08 after 24 hrs by broth microdilution method; assay type: functional; details: CCM 4516/08, 24 h; how it was run: as §2
Mycobacterium kansasii [29] = experiment: Antimycobacterial activity against Mycobacterium kansasii My 235/80 after 14 days; assay type: functional; details: My 235/80, 336 h; how it was run: as §1
Pseudomonas aeruginosa = experiment: Antibacterial activity against Pseudomonas aeruginosa CCM 1961 at 500 micromol/L after 24 to 48 hrs by broth microdilution method; assay type: functional, organism-based; how it was run: as §2
Pichia kudriavzevii [30] = experiment: Antifungal activity against Candida krusei E28 after 24 hrs by broth microdilution method; assay type: functional; details: E28, 24 h; how it was run: as §3

SMILES	MIC (Mycobacterium avium [1]) [µM]	MIC95 [2] [µM]	MIC [3] [µM]	MIC (Mycobacterium kansasii [4]) [µM]	MIC50 (Lichtheimia corymbifera [5]) [µM]	MIC80 (Candida albicans [6]) [µM]	MIC95 [7] [µM]	MIC50 (Lichtheimia corymbifera [8]) [µM]	Activity (Klebsiella pneumoniae [9])	MIC80 (Candida albicans [10]) [µM]	MIC [11] [µM]	MIC (Mycobacterium kansasii [12]) [µM]	MIC80 (Trichosporon asahii [13]) [µM]	Activity (Escherichia coli)	MIC (Mycobacterium kansasii [14]) [µM]	Activity (Klebsiella pneumoniae [15])	MIC (Mycobacterium avium [16]) [µM]	Activity (Nakaseomyces glabratus)	MIC (Mycobacterium kansasii [17]) [µM]	Activity (Candida tropicalis)	further results
CCOP(=O)(OCC)Oc1ccc(Br)cc1C(=O)Nc1cccc(Br)c1	16 (≈ 8.11 µg/mL)	31.2 (≈ 15.8 µg/mL)	2 (≈ 1.01 µg/mL)	8 (≈ 4.06 µg/mL)	> 500	> 500	250 (≈ 127 µg/mL)	> 500	inactive	> 500	2 (≈ 1.01 µg/mL)	4 (≈ 2.03 µg/mL)	> 500	inactive	4 (≈ 2.03 µg/mL)	inactive	16 (≈ 8.11 µg/mL)	inactive	8 (≈ 4.06 µg/mL)	inactive	Activity (Enterococcus sp.): inactive; MIC95 (Staphylococcus aureus [18]): 250 µM (≈ 127 µg/mL); IC50 (HepG2): 4.41 µM; MIC95 (Staphylococcus aureus [19]): 31.2 µM (≈ 15.8 µg/mL); MIC80 (Trichosporon asahii [20]): > 500 µM; MIC (Mycobacterium kansasii [21]): 8 µM (≈ 4.06 µg/mL); MIC50 (Aspergillus fumigatus [22]): > 500 µM; MIC50 [23]: > 500 µM; MIC80 (Pichia kudriavzevii [24]): > 500 µM; MIC95 (Staphylococcus aureus [25]): 250 µM (≈ 127 µg/mL); MIC50 (Aspergillus fumigatus [26]): > 500 µM; MIC50 [27]: > 500 µM; MIC95 (Staphylococcus aureus [28]): 31.2 µM (≈ 15.8 µg/mL); MIC (Mycobacterium kansasii [29]): 8 µM (≈ 4.06 µg/mL); Activity (Pseudomonas aeruginosa): inactive; MIC80 (Pichia kudriavzevii [30]): > 500 µM
CCOP(=O)(OCC)Oc1ccc(Cl)cc1C(=O)Nc1cccc(F)c1	32 (≈ 12.9 µg/mL)	250 (≈ 100 µg/mL)	8 (≈ 3.21 µg/mL)	32 (≈ 12.9 µg/mL)	> 500	> 500	500 (≈ 201 µg/mL)	> 500	inactive	> 500	8 (≈ 3.21 µg/mL)	16 (≈ 6.43 µg/mL)	> 500	inactive	16 (≈ 6.43 µg/mL)	inactive	32 (≈ 12.9 µg/mL)	inactive	32 (≈ 12.9 µg/mL)	inactive	Activity (Enterococcus sp.): inactive; MIC95 (Staphylococcus aureus [18]): 500 µM (≈ 201 µg/mL); IC50 (HepG2): 17.2 µM; MIC95 (Staphylococcus aureus [19]): 500 µM (≈ 201 µg/mL); MIC80 (Trichosporon asahii [20]): > 500 µM; MIC (Mycobacterium kansasii [21]): 32 µM (≈ 12.9 µg/mL); MIC50 (Aspergillus fumigatus [22]): > 500 µM; MIC50 [23]: 62.5 µM (≈ 25.1 µg/mL); MIC80 (Pichia kudriavzevii [24]): > 500 µM; MIC95 (Staphylococcus aureus [25]): > 500 µM; MIC50 (Aspergillus fumigatus [26]): > 500 µM; MIC50 [27]: 62.5 µM (≈ 25.1 µg/mL); MIC95 (Staphylococcus aureus [28]): 125 µM (≈ 50.2 µg/mL); MIC (Mycobacterium kansasii [29]): 32 µM (≈ 12.9 µg/mL); Activity (Pseudomonas aeruginosa): inactive; MIC80 (Pichia kudriavzevii [30]): > 500 µM

Reference: ChEMBL document CHEMBL3102784, “Salicylanilide diethyl phosphates: synthesis, antimicrobial activity and cytotoxicity” (Bioorg Med Chem, 2014)
